These results are taken from ChEMBL document CHEMBL1131833, “Synthesis and cytotoxic activity of N-(2-pyridylsulfenyl)urea derivatives. A new class of potential antineoplastic agents” (Bioorg Med Chem Lett, 1999).

The term IC50 denotes the midpoint of a concentration-inhibition curve. A high value points to lower potency.

Common to all, as to format: functional, cell-based
The subject of one assay is MEL-AC cell line. Description: Cytotoxicity against MEL-AC melanoma cell line. The conditions noted are these: Homo sapiens. An outline of the steps: (§1)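 Growth inhibition read by cell counting after 3 days of continuous exposure to 100, 10, 1, 0.1 or 0.01 µM compound. Parallel cultures counted daily to confirm exponential growth. IC50 from the counts; where inhibition stayed low across the range, reported as > highest tested concentration.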

For the next assay, the system named is K562. Description: Cytotoxicity against K-562 myelocytic leukemia cell line. The settings on record: Homo sapiens. An outline of the steps: as §1
The next assay deals with HT-29. Description: Cytotoxicity against HT-29 colon carcinoma cell line. The conditions noted are these: Homo sapiens. In a few lines:
as §1

The subject of a further assay is CCRF-CEM. Description: Cytotoxicity against CCRF-CEM lymphocytic leukemia cell line. The settings on record: Homo sapiens. In a few lines: as §1
Another assay relates to Calu-1. Description: Cytotoxicity against HTB-54 lung carcinoma cell line. The settings on record: Homo sapiens. In a few lines:
as §1

The species entered for a further assay is Homo sapiens. Description: Cytotoxicity against normal PMBC cells in clonogenic assay. An outline of the steps:
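Human peripheral blood mononuclear cells at 2.0-2.5 ×10^6 cells/mL in Iscove's medium. Clonogenic methylcellulose culture (0.9% final) with 30% fetal calf serum, 10% PHA-LCM and 6 U recombinant human erythropoietin plus compound, 14 days at 37°C. Colonies counted; at least 3 independent experiments, each in triplicate, per compound and concentration.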

SMILES strings stand for the structures.

In the case of `CCOC(=O)c1cc([N+](=O)[O-])cnc1SNC(=O)Nc1ncccn1`, the IC50 was 0.2 µM in the assay with MEL-AC cell line; 0.2 µM with K562; more than 100 µM with HT-29; 1.5 µM in the assay on CCRF-CEM; 14 µM in the assay with Calu-1.

On to `COc1cccc2c1C(=O)c1c(O)c3c(c(O)c1C2=O)C[C@@](O)(C(=O)CO)C[C@@H]3O[C@H]1C[C@H](N)[C@H](O)[C@H](C)O1` [DOXORUBICIN], for which the IC50 in the assay listed under Homo sapiens is 39.4 µM; in the assay on MEL-AC cell line, 1.2 µM; in the assay with K562 it was 1 µM; in the assay with HT-29, 0.7 µM; in the assay with Calu-1, 1.1 µM.

For the compound `CCOC(=O)c1cccnc1S(=O)(=O)NC(=O)Nc1ccc(Cl)cc1`, the IC50 with MEL-AC cell line is more than 100 µM; with K562 it was 14 µM; in the assay on HT-29, more than 100 µM; in the assay on CCRF-CEM, 4.3 µM; with Calu-1 it was more than 100 µM.

Take `CCOC(=O)c1cccnc1SNC(=O)Nc1ncccn1`: the IC50 was 13.6 µM in the assay filed under Homo sapiens; 34 µM with MEL-AC cell line; 1 µM in the assay on K562; 4.8 µM in the assay with HT-29; 15 µM with CCRF-CEM; 1.8 µM in the assay on Calu-1.

Consider `CCOC(=O)c1cccnc1SNC(=O)Nc1nc(OC)cc(OC)n1`, for which the IC50 with MEL-AC cell line turned out to be 43 µM; with K562, 43 µM; with HT-29, 96 µM; with CCRF-CEM it was 0.7 µM; in the assay on Calu-1 it was 74 µM.

For the compound `CCOC(=O)c1cccnc1S(=O)(=O)NC(=O)Nc1ncccn1`, the IC50 in the assay with MEL-AC cell line was 1.2 µM; with K562, 53 µM; in the assay with HT-29, more than 100 µM; in the assay with CCRF-CEM it was 3.5 µM; with Calu-1 it was 1.6 µM.
